This data set deals with MS2 coat protein. The data set can be described thus: apparent Kd, MS2 coat protein; higher = weaker binding; RNA-MaP array. The essentials: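 The designed RNAs, transcribed from sequenced DNA templates on an Illumina sequencing chip, were incubated with fluorescently labeled MS2 coat protein at room temperature. Protein ranged from 1.5 nM to 3 μM, with 0.8–1.5 h incubation at the lowest and 10–20 min at the highest concentrations, in Tris-HCl pH 7.5 buffer with KCl, MgCl2, BSA, DTT, tRNA and Tween20, with or without input ligand. The median of per-cluster binding-curve fits gives the apparent Kd, and designs measured on fewer than 10 clusters were excluded.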

[1] abbreviates: designed as: OFF switch for tryptophan, no ligand.
[2] abbreviates: ligand present: tryptophan, designed as: OFF switch for tryptophan.
The mark [3] stands for this setting: designed as: ON switch for flavin mononucleotide, no ligand.
[4] abbreviates: ligand present: flavin mononucleotide, designed as: ON switch for flavin mononucleotide.
[5] abbreviates: designed as: OFF switch for flavin mononucleotide, no ligand.
[6] abbreviates: ligand present: flavin mononucleotide, designed as: OFF switch for flavin mononucleotide.
Setting [7] is: designed as: OFF switch for theophylline, no ligand.
Where [8] appears, read: ligand present: theophylline, designed as: OFF switch for theophylline.

In general, apparent Kd refers to the concentration giving half-maximal binding under the conditions of the assay.

In the case of “AGCGCGAAUAGAUCCAAAGUUAUUAGUGAGCGAGGACCGGUACGGCCGCCACUCGUGGCUCUACAUGAGGAUCACCCAUGUACAU”, the “apparent Kd” value worked out at 354 nM under setting [1] and 432 nM under setting [2].

On to “AGUAACGGAACAUGAGGAUCACCCAUGUCAAAAGAUAAGACAAAGGAUAUCAGAUAAAGACCAAAUGAGAAGGUUGGAAGACAA”, for which the “apparent Kd” value by setting is: under setting [3], 43 nM; under setting [4], 31.4 nM.

Consider “GGAUUAAGCUAGAAGGUACGAUCACCGUGAUGGUAAGGAUAUAGAACGAUGCCGAUUCCAACAUGAGGAUCACCCAUGUUCCUA”, for which the “apparent Kd” value by setting is: under setting [3], 447 nM; under setting [4], 260 nM.

On to “AGUGUAAUAUAAGGAUAUAACCGCACAAGAAUGUUAGAAGGUAUUUUACAUGAGGAUCACCCAUGUGAAUGUAGUCCUCACUAU”, for which the “apparent Kd” value is, setting by setting: under setting [5], 9.6 nM; under setting [6], 10.5 nM.

Regarding “CAAGAGUUGUACAUUGUGAGGCGUCGGGAACGAGGACCGGUACGGCCGCCACUCGAAAAUUAACAUGAGGAUCACCCAUGUACAC”, the “apparent Kd” value runs as follows: under setting [1], 70.8 nM; under setting [2], 47.7 nM.

Turning to “AGAAUGUCAGGAUAUACUCGCUAUGUCGCCAAGUCACGCCGACAUGAGGAUCACCCAUGUAGAAGGGACAAGUA”, the “apparent Kd” value is 12.9 nM under setting [5] and 11.7 nM under setting [6].

Turning to “GGAUGCUCGACUCAGGAUAUACACACCGCAACAUGAGGAUCACCCAUGUAAUACGAACAAUGCACGUAGAAGGGAGGUUAACUCGA”, the “apparent Kd” value by setting is: under setting [3], 46.4 nM; under setting [4], 19.1 nM.

Regarding “GAUAGUCCCAAGGAUAUGUGGGUUUUAUCUUCUACAGAAGGUGGGACAUGAGGAUCACCCAUGUUGCGGCGAGG”, the “apparent Kd” value is 26.8 nM under setting [5] and 261 nM under setting [6].

For “CACAUGAGGAUCACCCAUGUCUACGAAAGAUGUAGGGAAAAGAGAAGGUGGAGGGAACUGCCAGCCAAGGAUAUCUGCACUCGA”, the “apparent Kd” value is, setting by setting: under setting [5], 31.8 nM; under setting [6], 33.3 nM.

Consider “AAAUACGUAAAACAUGAGGAUCACCCAUGUACAUUUAUUACCAGAAGGAGCGCUAAAAGUACCAGCUAGGAUAUGGGAAGCAAC”, for which the “apparent Kd” value reads like this: under setting [3], 8.05 nM; under setting [4], 5.83 nM.

On to “GUCAUUGCGGAGGAUAUAAAGCAAACCAAGAUGUUAGAAGGCCGGACAUGAGGAUCACCCAUGUGAUUGCACGC”, for which the “apparent Kd” value was 17.6 nM under setting [5] and 15 nM under setting [6].

For the sequence “AGAGCGAAUCUAACAUGAGGAUCACCCAUGUGUUAUGUUCACGAGGAUAUGUAGUCACUUAGGCGACAGAAGGCGUUCCAAGUA”, the “apparent Kd” value under setting [5] stood at 29.3 nM and the “apparent Kd” value under setting [6] worked out at 22 nM.

As for “UAUGUACGUAGGGACAUGAGGAUCACCCAUGUGGUCCGUAUUAGAAGGACGAAUACCGAUAAAACGUAGGAUAUAAUAACUCCG”, the “apparent Kd” value by setting is: under setting [5], 134 nM; under setting [6], 148 nM.

Take “CACCAAUUUCGAGGAUAUACGGCCGGUUAACAUUCGUCUUACAUGAGGAUCACCCAUGUGUUCGCGUAGAAGGCGAUUCUUAAU”: the “apparent Kd” value amounted to 35.4 nM under setting [3] and 31.2 nM under setting [4].

In the case of “AUUUGGCGUAGUGUUGCUCGUGGGAUAAAACGAGGACCGGUACGGCCGCCACUCGAUGAUUAACAUGAGGAUCACCCAUGUAAAU”, the “apparent Kd” value under setting [1] worked out at 24.6 nM and the “apparent Kd” value under setting [2] amounted to 104 nM.

With “GGUACCGCGGUGAGGAUAUCCUGCGUUUGGCAGCUGGAGAAGGCACAUGAGGAUCACCCAUGUAAAGAGAAUGC”, the “apparent Kd” value under setting [5] was 10.5 nM and the “apparent Kd” value under setting [6] is 16.2 nM.

As to “UUGAUCGCUCAGAAGGACGCGCAGGACCAAGCCGUAGGAUAUGACGAAUGCUAACGGAGUCCACAUGAGGAUCACCCAUGUGCA”, the “apparent Kd” value amounted to 65.2 nM under setting [3] and 18.9 nM under setting [4].

Consider “GAACAGCGGCAGAAGGACUCGCGAUUGUGUACGAACAUGAGGAUCACCCAUGUGUGAGUAUUCCAGUAGGAUAUGCGUUCUAUA”, for which the “apparent Kd” value under setting [5] was 17.2 nM and the “apparent Kd” value under setting [6] is 12.1 nM.

As for “UUGGAUGAAGGAGUGAAAAGCAACUCAGAUACCAGUCUGAGUAAUGACCCUUGGCAGCUGAGAACAUGAGGAUCACCCAUGUGAC”, the “apparent Kd” value runs as follows: under setting [7], 15.2 nM; under setting [8], 32.2 nM.

Take “UCACUUGUCUAGAAGGGUCGGCACAUGAGGAUCACCCAUGUAAAUGGCUGGUUCAAAUAAUUUUGACAGGAUAUAGAGAGCACU”: the “apparent Kd” value under setting [5] was found to be 16.6 nM and the “apparent Kd” value under setting [6] was determined as 50.4 nM.

Consider “GGGAAACUCUACACUCACAACACAUGAGGAUCACCCAUGUUAAGAAGGUUCAGAACGGGCAAUCGAAAGGAUAUUAGGAUGGCU”, for which the “apparent Kd” value runs as follows: under setting [5], 10.7 nM; under setting [6], 10.2 nM.

Regarding “AACAUGAGGAUCACCCAUGUAGGUACUUCUCGACGGCCUACAAGAAGGUGUUGUAAAGUCAAGAACAAGGAUAUUGUGAUGGCU”, the “apparent Kd” value reads like this: under setting [5], 555 nM; under setting [6], 371 nM.

Consider “UCUUCGUUGGCGUCACAAUUCAUGCAAUGCCGAGGACCGGUACGGCCGCCACUCGGACUAAUACAUGAGGAUCACCCAUGUCGUG”, for which the “apparent Kd” value is, setting by setting: under setting [1], 123 nM; under setting [2], 102 nM.

For the sequence “CGCACACAGCAACCAAAAUAAACAUGAGGAUCACCCAUGUCACAGGAUAUGGCGAACCCAGGCGACCAGAAGGGUGUAAACACA”, the “apparent Kd” value under setting [3] is 26.6 nM and the “apparent Kd” value under setting [4] turned out to be 18.6 nM.

Regarding “UUACGGCCGGAAGGAUAUUGUGGCUCCGGAGUAACAUGAGGAUCACCCAUGUGAAUCAAACACAACAAGAAGGUCCCAAAUAGG”, the “apparent Kd” value reads like this: under setting [3], 15.9 nM; under setting [4], 15.5 nM.

For “GAGCUCCACAAGAAGGGCCGUUGCCCAUGGAAGGACGGCACAUGAGGAUCACCCAUGUUGGCAGGGCAGGAUAUUGCAUUUAUU”, the “apparent Kd” value runs as follows: under setting [5], 26 nM; under setting [6], 82.8 nM.

With “AAUUUUAUGAAAGGAUAUGUGUGCUGGUCCAUCACAGAAGGUUCAAGGAGAUGGAUAUAACGACAUGAGGAUCACCCAUGUGCU”, the “apparent Kd” value turned out to be 32 nM under setting [3] and 22.1 nM under setting [4].

Regarding “GUCGCAAUCCAGAAGGACGGGCUUGGCGAGUACGUAGGAUAUGGCAGUCACAUGAGGAUCACCCAUGUCAGGAAUUUAAUCAGG”, the “apparent Kd” value reads like this: under setting [3], 53.8 nM; under setting [4], 21.7 nM.

On to “AACGACAUGAGGAUCACCCAUGUAUACGACCGAAGUGUACGGUAGGAUAUCGACAGCAUAGAUAACGAGAAGGACCCUUUUGGA”, for which the “apparent Kd” value runs as follows: under setting [3], 18.1 nM; under setting [4], 11.8 nM.

Consider “CCUUAAGCAUAAGGAUAUAAGUUUUGACUAAGUUUAGAAGGUAUGCUUGCAAGAUCCGGCAAUAACAUGAGGAUCACCCAUGUG”, for which the “apparent Kd” value by setting is: under setting [5], 27.6 nM; under setting [6], 21.3 nM.

Take “UGUAUCUCGCAGAAGGCAGGUUAAGCAACAAACUGAGGAUAUGCGUAUACAUGAGGAUCACCCAUGUUCACUGAUCGCAAAUUC”: the “apparent Kd” value runs as follows: under setting [5], 14.8 nM; under setting [6], 102 nM.

“UAGAAACGUACGGCCGCCACUCGGAAUUGGCUCAGACCAUACGUACAUGAGGAUCACCCAUGUUAGAGGACCGGGUAUAAUCUAA”: the “apparent Kd” value reads like this: (designed as: ON switch for tryptophan, no ligand) 26.7 nM; (ligand present: tryptophan, designed as: ON switch for tryptophan) 20.3 nM.

For the sequence “AAAACUAAAGUCAGGAUAUAACGAAUCGAAGAUAGAUAGAAGGGACAUGAGGAUCACCCAUGUGAGGAAGACAA”, the “apparent Kd” value is, setting by setting: under setting [5], 13.1 nM; under setting [6], 11.1 nM.

On to “CAUAGAGCUAAGAAGGCGUACGGAGACAGCAUACGAGGAUAUUAACGUCCAUGAACAUGAGGAUCACCCAUGUCGAAAACCAAA”, for which the “apparent Kd” value came to 8.42 nM under setting [3] and 8.15 nM under setting [4].

In the case of “CUUUACUGAGGAUAUACGCAGAUCUAGAUAUCGUAAUACGAACAUGAGGAUCACCCAUGUAGAAGGCAGGCCGA”, the “apparent Kd” value is, setting by setting: under setting [5], 12.4 nM; under setting [6], 24.1 nM.

With “AUCAAGUGAGGAUAUCCGUAGACUCCUAAUCAGCGACUCAAGGAGAAGGCACAUGAGGAUCACCCAUGUUAGAU”, the “apparent Kd” value amounted to 19.6 nM under setting [5] and 20.8 nM under setting [6].

On to “AGCGUUGCAGAGAAGGCGGUAUGAGUUACGCUCUCACACAUGAGGAUCACCCAUGUAAUGACGUCCGAGGAUAUCUCACAACUC”, for which the “apparent Kd” value under setting [5] is 5.47 nM and the “apparent Kd” value under setting [6] was 5.81 nM.

With “UCCUCGUAUUAAGGAUAUAGAAAAGUCACAUGAGGAUCACCCAUGUCUAAGGACGCACUAUGAGUCUAGAAGGUAAUCCGGAAU”, the “apparent Kd” value was 78.9 nM under setting [3] and 65.5 nM under setting [4].

For “UGUCAAUCGCCGGAUACCAGCCUAACUGAAGGAAAUCUAAACAUGAGGAUCACCCAUGUAGGCCCUUGGCAGCCGAGUAAGUACA”, the “apparent Kd” value runs as follows: under setting [7], 40.3 nM; under setting [8], 125 nM.

For the sequence “GUAUGUGGUGAGGAUAUCCACCCGCGGGUAUAUGGAGAAGGCACUACAUGAGGAUCACCCAUGUUAACUUGCCA”, the “apparent Kd” value reads like this: under setting [5], 10.1 nM; under setting [6], 31.8 nM.

With “ACUGGACAUGAGGAUCACCCAUGUGGCGAUACCAGUUUCAGCGGGAACCCUUGGCAGCGCGGUGCCGGCCAUAGAAGUUCUGGGA”, the “apparent Kd” value reads like this: (designed as: ON switch for theophylline, no ligand) 51.4 nM; (ligand present: theophylline, designed as: ON switch for theophylline) 60.1 nM.

“GAAUACGUCAUGAUGAACAUGAGGAUCACCCAUGUAGUGCCUUAGGAUAUGCUACGAUUACUGCCGCAGAAGGAAGUGCAAGAA”: the “apparent Kd” value was determined as 44.1 nM under setting [3] and 28.4 nM under setting [4].

As to “GGUUGAUGGUCGGCCGCCACUGUUGGUGCCAUGAGUUAAGUAUAGCACAUGAGGAUCACCCAUGUCAGGACCGGGACUCUACCCG”, the “apparent Kd” value worked out at 14.6 nM under setting [1] and 18.1 nM under setting [2].

In the case of “UGUUUGGCUUCCUUUACAUGAGGAUCACCCAUGUUAUGUAAUUAGGAUAUCCAUGUGAGAUGGUUGGAGAAGGAAUGCAUGACG”, the “apparent Kd” value under setting [5] was found to be 27 nM and the “apparent Kd” value under setting [6] came out at 33 nM.

As for “GUUGCCCAGCGAGGAUAUGUGAACCGGCUGCUCACAGAAGGCGCAAAUGAUUUUCAUUAUUCCCGACAUGAGGAUCACCCAUGU”, the “apparent Kd” value by setting is: under setting [5], 21.9 nM; under setting [6], 16.3 nM.

For the sequence “CUGCCACAGAUAGAUACCAGAGGCGUGCAAGCUACAGCUCACAUGAGGAUCACCCAUGUUCUCCCUUGGCAGCUACGGUGUAAGG”, the “apparent Kd” value runs as follows: under setting [7], 16.6 nM; under setting [8], 17.4 nM.

Consider “GUGAAACAUGAGGAUCACCCAUGUUAGGAUAUAACGCGACGGCAGGGAUCUGCGCUACUUAGAAGGAACGGGAC”, for which the “apparent Kd” value came out at 11.5 nM under setting [5] and 9.73 nM under setting [6].
